Laboratory results reported in ChEMBL document CHEMBL1152678, “Synthesis of bis-Schiff bases of isatins and their antiglycation activity” (Bioorg Med Chem, 2009).

Experiment: Antiglycation activity assessed as inhibition of BSA-derived advance glycated end product formation after 9 days by spectrophotometry
Assay type: physicochemical
Settings: not given; call rule not given here
Outline: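 BSA (100 mg/ml) incubated with 14 mM methylglyoxal in 0.1 M phosphate buffer pH 7.4 containing NaN₃ (30 mM), aseptic, 37 °C for 9 days, with or without various concentrations of test compounds (DMSO stocks); triplicate samples. AGE-related fluorescence read; % inhibition = (1 − fluorescence of test/fluorescence of control) × 100.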

**Q.** For `COc1ccc(/C=N/N=C2\C(=O)Nc3ccc(Cl)cc32)cc1OC`, which IC50 is on record?
**A.** The IC50 was “Not Active”.

**Q.** Which IC50 does the source give for `O=C1Nc2ccc(Cl)cc2/C1=N/N=C/c1ccc(F)cc1` here?
**A.** The IC50 was “Not Active”.

**Q.** For `O=C1Nc2ccccc2/C1=N/N=C/c1ccc2ccccc2c1`, which IC50 is on record?
**A.** Its IC50 is “Not Active”.

**Q.** For `O=C1Nc2ccccc2/C1=N/N=C/c1ccc(Cl)c(Cl)c1`, which IC50 is on record?
**A.** The IC50 was “Not Active”.

**Q.** For `CCOc1ccc(/C=N/N=C2\C(=O)Nc3ccccc32)cc1`, which IC50 is on record?
**A.** Its IC50 is “Not Active”.

**Q.** Which IC50 does the source give for `O=C1Nc2c(Cl)ccc(Cl)c2/C1=N/N=C/c1ccccc1F` here?
**A.** Its IC50 is “Not Active”.

**Q.** With `O=C1Nc2ccccc2/C1=N/N=C/c1ccc(F)cc1` as the compound, how does the IC50 read?
**A.** The IC50 was “Not Active”.

**Q.** For `Cc1ccc(O)c(/C=N/N=C2\C(=O)Nc3ccccc32)c1`, which IC50 is on record?
**A.** Its IC50 is “Not Active”.

**Q.** Which IC50 does the source give for `O=C1Nc2ccc(Cl)cc2/C1=N/N=C/c1ccccc1O` here?
**A.** The IC50 was “Not Active”.

**Q.** Which IC50 does the source give for `COc1cccc(/C=N/N=C2\C(=O)Nc3c(Cl)ccc(Cl)c32)c1O` here?
**A.** The IC50 was “Not Active”.

Same assay, conditions: read-out: IC50

**Q.** Which IC50 does the source give for `COc1ccc(/C=N/N=C2\C(=O)Nc3c(Cl)ccc(Cl)c32)cc1OC` here?
**A.** Its IC50 is 366 µM.

**Q.** With `O=C1Nc2ccc(Cl)cc2/C1=N/N=C/c1ccc(O)c(O)c1` as the compound, how does the IC50 read?
**A.** The IC50 was 469 µM.

**Q.** For `O=C1Nc2ccccc2/C1=N/N=C/c1cccc2ccccc12`, which IC50 is on record?
**A.** The IC50 was 380 µM.

**Q.** With `O=C1Nc2ccccc2/C1=N/N=C/c1ccccc1F` as the compound, how does the IC50 read?
**A.** The IC50 was 362 µM.

**Q.** For `CN(C)c1ccc(/C=N/N=C2\C(=O)Nc3ccccc32)cc1`, which IC50 is on record?
**A.** The IC50 was 406 µM.

**Q.** Which IC50 does the source give for `COc1cccc(/C=N/N=C2\C(=O)Nc3ccccc32)c1O` here?
**A.** The IC50 was 359 µM.

**Q.** With `O=C1Nc2ccccc2/C1=N/N=C/c1ccccc1[N+](=O)[O-]` as the compound, how does the IC50 read?
**A.** Its IC50 is 244 µM.

**Q.** Which IC50 does the source give for `O=C1Nc2ccccc2/C1=N/N=C/c1ccccc1O` here?
**A.** Its IC50 is 444 µM.

**Q.** Which IC50 does the source give for `O=C1Nc2ccccc2/C1=N/N=C/c1cc(Cl)ccc1O` here?
**A.** Its IC50 is 634 µM.

**Q.** Which IC50 does the source give for `CCOc1ccccc1/C=N/N=C1\C(=O)Nc2ccccc21` here?
**A.** The IC50 was 416 µM.

**Q.** With `O=C1Nc2ccccc2/C1=N/N=C/c1ccc([N+](=O)[O-])cc1` as the compound, how does the IC50 read?
**A.** The IC50 was 258 µM.

**Q.** With `O=C1Nc2ccccc2/C1=N/N=C/c1ccc(O)c(O)c1` as the compound, how does the IC50 read?
**A.** The IC50 was 291 µM.

**Q.** With `O=C1Nc2ccccc2/C1=N/N=C/c1ccc(O)cc1` as the compound, how does the IC50 read?
**A.** The IC50 was 313 µM.

**Q.** Which IC50 does the source give for `O=C1Nc2ccccc2/C1=N/N=C/c1cccc(O)c1` here?
**A.** Its IC50 is 634 µM.

**Q.** For `COc1ccccc1/C=N/N=C1\C(=O)Nc2ccccc21`, which IC50 is on record?
**A.** Its IC50 is 458 µM.

**Q.** For `O=C1Nc2ccccc2/C1=N/N=C/c1cccc(Cl)c1`, which IC50 is on record?
**A.** Its IC50 is 312 µM.

**Q.** With `O=C1Nc2c(Cl)ccc(Cl)c2/C1=N/N=C/c1ccc2ccccc2c1` as the compound, how does the IC50 read?
**A.** The IC50 was 416 µM.

**Q.** For `C[C@@H]1O[C@@H](OC[C@H]2O[C@@H](Oc3c(-c4ccc(O)c(O)c4)oc4cc(O)cc(O)c4c3=O)[C@H](O)[C@@H](O)[C@@H]2O)[C@H](O)[C@H](O)[C@H]1O` [RUTIN], which IC50 is on record?
**A.** Its IC50 is 294 µM.
